Test results taken from ChEMBL document CHEMBL1121911, “Analgesic narcotic antagonists. 8. 7 alpha-Alkyl-4,5 alpha-epoxymorphinan-6-ones” (1981).
Calls of active or inactive are those of the source. The rule behind the calls is not given here.

Assays:
Mus musculus [1] = test: Compound was tested for narcotic agonistic activity in acetic acid mouse writhing assay after subcutaneous administration of the drug at a dose of 18 uM/kg; Inactive; type: functional, organism-based
Rattus norvegicus [2] = test: Compound was tested for antinociceptive activity in heat stimulus rat tail flick assay after subcutaneous administration of the drug; type: functional; conditions: sc
How it was run: (§1)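 Subcutaneous dosing. Salts were given in distilled H2O, and free bases were dissolved with 1 N HCl and then diluted. Each ED50 (agonist) or AD50 (antagonist) came from at least three doses, with at least five animals per dose.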

Rattus norvegicus [3] = test: Narcotic antagonist activity in heat stimulus rat tail flick assay after subcutaneous administration; type: functional; conditions: sc; how it was run: as §1
Mus musculus [4] = test: Narcotic agonistic activity in acetic acid mouse writhing assay after subcutaneous administration of the drug; type: functional; conditions: sc; how it was run: as §1
Rattus norvegicus [5] = test: Compound was tested for antinociceptive activity in heat stimulus rat tail flick assay after subcutaneous administration of the drug at a dose of 25 umol/Kg; Inactive; type: functional, organism-based
Rattus norvegicus [6] = test: Compound was tested for antinociceptive activity in heat stimulus rat tail flick assay after subcutaneous administration of the drug at a dose of 18 umol/Kg; Inactive; type: functional, organism-based
Rattus norvegicus [7] = test: Compound was tested for antinociceptive activity in heat stimulus rat tail flick assay after subcutaneous administration of the drug at a dose of 30 umol/Kg; Inactive; type: functional, organism-based
Rattus norvegicus [8] = test: Compound was tested for antinociceptive activity in heat stimulus rat tail flick assay after subcutaneous administration of the drug at a dose of 28 umol/Kg; Inactive; type: functional, organism-based
Rattus norvegicus [9] = test: Compound was tested for antinociceptive activity in heat stimulus rat tail flick assay after subcutaneous administration of the drug at a dose of 29 umol/Kg; Inactive; type: functional, organism-based
Mus musculus [10] = test: Compound was tested for narcotic agonistic activity in acetic acid mouse writhing assay after subcutaneous administration of the drug at a dose of 23 uM/kg; Inactive; type: functional, organism-based
Rattus norvegicus [11] = test: Compound was tested for antinociceptive activity in heat stimulus rat tail flick assay after subcutaneous administration of the drug at a dose of 23 umol/Kg; Inactive; type: functional, organism-based
Rattus norvegicus [12] = test: Compound was tested for antinociceptive activity in heat stimulus rat tail flick assay after subcutaneous administration of the drug at a dose of 21 umol/Kg; Inactive; type: functional, organism-based
Mus musculus [13] = test: Compound was tested for narcotic agonistic activity in acetic acid mouse writhing assay after subcutaneous administration of the drug at a dose of 25 uM/kg; Inactive; type: functional, organism-based
Mus musculus [14] = test: Compound was tested for narcotic agonistic activity in acetic acid mouse writhing assay after subcutaneous administration of the drug at a dose of 26 uM/kg; Inactive; type: functional, organism-based
Mus musculus [15] = test: Compound was tested for narcotic agonistic activity in acetic acid mouse writhing assay after subcutaneous administration of the drug at a dose of 28 uM/kg; Inactive; type: functional, organism-based

Row | Compound | ED50 (Rattus norvegicus [3]) | ED50 (Mus musculus [4]) | further results
1 | COc1ccc2c3c1O[C@H]1[C@@H](O)[C@@H](CC(C)(C)O)CC4C(C2)N(C)CCC341 (stereo not given in full) | – | – | ED50 (Mus musculus [1]): inactive; ED50 (Rattus norvegicus [2]): > 18 µmol/kg
2 | Oc1ccc2c(c1)[C@@]13CCCC[C@@]1(O)[C@@H](C2)N(CC1CCC1)CC3 [BUTORPHANOL] | 2 µmol/kg | 0.3 µmol/kg | –
3 | COc1ccc2c3c1O[C@H]1C(=O)[C@@H](Cc4ccccc4)CC4C(C2)N(C)CCC341 (stereo not given in full) | – | > 25 µmol/kg | ED50 (Rattus norvegicus [5]): inactive
4 | COc1ccc2c(c1O)C13CCN(CC4CCC4)C(C2)C1[C@@H](C)[C@H](C)C(=O)C3 (stereo not given in full) | > 22 µmol/kg | 14 µmol/kg | –
5 | COc1ccc2c3c1O[C@H]1C(=O)[C@@H](C)CC4(O)C(C2)N(CC2CCC2)CCC314 (stereo not given in full) | – | 1.2 µmol/kg | ED50 (Rattus norvegicus [6]): inactive
6 | O=C1CC[C@@]2(O)[C@H]3Cc4ccc(O)c5c4[C@@]2(CCN3CC2CC2)[C@H]1O5 [NALTREXONE] | 0.2 µmol/kg | > 28 µmol/kg | –
7 | COc1ccc2c3c1O[C@H]1c4oc(C)cc4CC4C(C2)N(C)CCC341 (stereo not given in full) | – | 12.3 µmol/kg | ED50 (Rattus norvegicus [7]): inactive
8 | CN1CC[C@]23c4c5ccc(O)c4O[C@H]2[C@@H](O)C=C[C@H]3[C@H]1C5 [MORPHINE] | – | – | ED50 (Rattus norvegicus [2]): 19 µmol/kg
9 | COc1ccc2c(c1O)C13CCN(CC4CC4)C(C2)C1[C@@H](C)[C@H](C)C(=O)C3 (stereo not given in full) | > 25 µmol/kg | > 25 µmol/kg | –
10 | CCCCC[C@H]1CC2C3Cc4ccc(OC)c5c4C2(CCN3C)[C@@H](O5)C1=O (stereo not given in full) | – | 20.7 µmol/kg | –
11 | COc1ccc2c3c1O[C@H]1[C@@H](O)[C@@H](CC(C)=O)CC4C(C2)N(C)CCC341 (stereo not given in full) | – | > 28 µmol/kg | ED50 (Rattus norvegicus [8]): inactive
12 | COc1ccc2c3c1O[C@H]1c4[nH]c(C)cc4CC4C(C2)N(C)CCC341 (stereo not given in full) | – | > 29 µmol/kg | ED50 (Rattus norvegicus [9]): inactive
13 | COc1ccc2c3c1O[C@H]1[C@@H](O)C=C[C@H]4[C@@H](C2)N(C)CC[C@@]341 [CODEINE] | – | 10.3 µmol/kg | ED50 (Rattus norvegicus [2]): 75 µmol/kg
14 | COc1ccc2c3c1O[C@H]1C(=O)[C@@H](C)[C@H](C)C4C(C2)N(CC2CCC2)CCC341 (stereo not given in full) | > 26 µmol/kg | > 26 µmol/kg | –
15 | O=C1CCC2C3Cc4ccc(O)c5c4C2(CCN3CC2CC2)[C@H]1O5 (stereo not given in full) | 0.6 µmol/kg | 4.1 µmol/kg | –
16 | C[C@H]1CC2C3Cc4ccc(O)c5c4C2(CCN3CC2CC2)C(O5)C1=O (stereo not given in full) | 4.4 µmol/kg | 1.1 µmol/kg | –
17 | COc1ccc2c3c1O[C@H]1C(=O)CCC4C(C2)N(CC2CCC2)CCC341 (stereo not given in full) | – | 20.3 µmol/kg | –
18 | COc1ccc2c3c1O[C@H]1C(=O)[C@@H](CC(C)(C)C)CC4C(C2)N(C)CCC341 (stereo not given in full) | – | – | ED50 (Mus musculus [10]): inactive; ED50 (Rattus norvegicus [11]): inactive
19 | O=C1CCC2C3Cc4ccc(O)c5c4C2(CCN3CC2CCC2)[C@H]1O5 (stereo not given in full) | 5 µmol/kg | 0.2 µmol/kg | –
20 | O=C1CCC2(O)C3Cc4ccc(O)c5c4C2(CCN3CC2CCC2)[C@H]1O5 (stereo not given in full) | 1.1 µmol/kg | 9.7 µmol/kg | –
21 | CC[C@H]1CC2C3Cc4ccc(OC)c5c4C2(CCN3C)[C@@H](O5)C1=O (stereo not given in full) | – | 4.6 µmol/kg | ED50 (Rattus norvegicus [12]): inactive
22 | COc1ccc2c3c1O[C@H]1C(=O)CCC4C(C2)N(CC2CC2)CCC341 (stereo not given in full) | 7.9 µmol/kg | 39.6 µmol/kg | –

Row | Compound | ED50 (Rattus norvegicus [3]) | ED50 (Mus musculus [4]) | further results
23 | C[C@H]1[C@H]2Cc3ccc(O)cc3[C@]1(C)CCN2CC1CC1 [CYCLAZOCINE] | 0.8 µmol/kg | 0.4 µmol/kg | –
24 | COc1ccc2c3c1O[C@H]1C(=O)CCC4(O)C(C2)N(CC2CCC2)CCC314 (stereo not given in full) | > 18 µmol/kg | 16.2 µmol/kg | –
25 | COc1ccc2c3c1O[C@H]1C(=O)CC[C@@]4(O)[C@@H](C2)N(C)CC[C@]314 [OXYCODONE] | – | 1.5 µmol/kg | ED50 (Rattus norvegicus [2]): 2.9 µmol/kg
26 | COc1ccc2c3c1OC1C(=O)[C@@H](C)CC4C(C2)N(CC2CC2)CCC314 (stereo not given in full) | 4.1 µmol/kg | – | ED50 (Mus musculus [13]): inactive
27 | C[C@H]1CC2C3Cc4ccc(O)c5c4C2(CCN3CC2CCC2)[C@@H](O5)C1=O (stereo not given in full) | 33.1 µmol/kg | 0.8 µmol/kg | –
28 | COc1ccc2c3c1O[C@H]1C(=O)[C@@H](C)[C@H](C)C4C(C2)N(CC2CC2)CCC341 (stereo not given in full) | 2.4 µmol/kg | > 25 µmol/kg | –
29 | COc1ccc2c3c1O[C@H]1C(=O)[C@@H](CO)CC4C(C2)N(C)CCC341 (stereo not given in full) | – | 9.1 µmol/kg | ED50 (Rattus norvegicus [7]): inactive
30 | COc1ccc2c3c1O[C@H]1C(=O)/C(=C/N(C)C)CC4C(C2)N(C)CCC341 (stereo not given in full) | – | 11 µmol/kg | ED50 (Rattus norvegicus [8]): inactive
31 | COc1ccc2c3c1O[C@H]1C(=O)[C@@H](C)CC4C(C2)N(CC2CCC2)CCC341 (stereo not given in full) | > 25 µmol/kg | > 25 µmol/kg | –
32 | CC(C)=CCN1CC[C@]2(C)c3cc(O)ccc3C[C@H]1[C@H]2C [(+)-PENTAZOCINE] | 36.4 µmol/kg | 13 µmol/kg | –
33 | C[C@H]1CC2(O)C3Cc4ccc(O)c5c4C2(CCN3CC2CC2)[C@@H](O5)C1=O (stereo not given in full) | 0.09 µmol/kg | – | ED50 (Mus musculus [14]): inactive
34 | C[C@@H]1C(=O)[C@@H]2Oc3c(O)ccc4c3C23CCN(CC2CCC2)C(C4)C3[C@H]1C (stereo not given in full) | 6.5 µmol/kg | 15 µmol/kg | –
35 | COc1ccc2c3c1O[C@H]1C(=O)[C@@H](C)CC4C(C2)N(C)CCC341 (stereo not given in full) | – | 2.7 µmol/kg | ED50 (Rattus norvegicus [2]): 4.2 µmol/kg
36 | COc1ccc2c3c1O[C@H]1C(=O)CC[C@@]4(O)[C@@H](C2)N(CC2CC2)CC[C@]314 | 0.7 µmol/kg | – | ED50 (Mus musculus [15]): inactive
37 | C=CCN1CC[C@]23c4c5ccc(O)c4O[C@H]2[C@@H](O)C=C[C@H]3[C@H]1C5 [NALORPHINE] | 2.5 µmol/kg | 3.5 µmol/kg | –
38 | COc1ccc2c3c1O[C@H]1C(=O)CC[C@H]4[C@@H](C2)N(C)CC[C@]314 [HYDROCODONE] | – | 2.4 µmol/kg | ED50 (Rattus norvegicus [2]): 5.2 µmol/kg
39 | COc1ccc2c3c1O[C@H]1C(=O)[C@@H](C)CC4(O)C(C2)N(CC2CC2)CCC314 (stereo not given in full) | 25.4 µmol/kg | 18.7 µmol/kg | –
40 | COc1ccc2c(c1O)C13CCN(CC4CC4)C(C2)C1C[C@H](C)C(=O)C3 (stereo not given in full) | > 28 µmol/kg | 9.7 µmol/kg | –
41 | COc1ccc2c(c1OC)C13CCN(CC4CC4)C(C2)C1C[C@H](C)C(=O)C3 (stereo not given in full) | ~25 µmol/kg | 9.1 µmol/kg | –
42 | C[C@H]1CC2(O)C3Cc4ccc(O)c5c4C2(CCN3CC2CCC2)[C@@H](O5)C1=O (stereo not given in full) | 14.6 µmol/kg | 3.5 µmol/kg | –
43 | CN1CC[C@]23c4c5ccc(O)c4O[C@H]2C(=O)CC[C@H]3[C@H]1C5 [HYDROMORPHONE] | – | 0.3 µmol/kg | ED50 (Rattus norvegicus [2]): 1.3 µmol/kg
44 | C[C@@H]1C(=O)[C@@H]2Oc3c(O)ccc4c3C23CCN(CC2CC2)C(C4)C3[C@H]1C (stereo not given in full) | 1.5 µmol/kg | – | ED50 (Mus musculus [14]): inactive
